# According to paper PMC4177335 (ChemMedChem, 2014):
# Entries after “also recorded” stand apart in the source; their conditions may differ. Read-outs that look alike come from different tables or passages of the source.
# Columns and labels:
# [1] = system: P. falciparum 3D7 strain parasites; experiment: In vitro P. falciparum growth and proliferation assay; assay type: cell-based, Plasmodium falciparum; settings: for IC50: read-out: Pf3D7 IC50; for fold reduction in Pf3D7 activity: versus the comparator analogue named in the sentence
# [2] = system: highly synchronized P. falciparum parasites; settings: throughout the intraerythrocytic life cycle; ref [13]; cited from earlier work
# [3] = microsomes, cited from earlier work
# [4] = cited from earlier work
# histone H3K9me3 [5] = settings: ref [13]; cited from earlier work
# HepG2 cells [6] = settings: Table 5; ref [21]; cited from earlier work
# [7] = ref [21]; cited from earlier work
# histone H3K4me3 [8] = experiment: Parasite histone methylation analysis; assay type: cell-based, P. falciparum 3D7; settings: 5-fold IC50, 12 hours, relative to DMSO control
# How it was run: (§1)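 3D7 cultures were exposed for 12 h to test compound, chloroquine or DMSO vehicle. Infected blood was saponin-treated (0.15% in PBS) to remove red cells, and freed parasites were lysed by bath sonication in 2% SDS for Western blot. Trimethyl-specific bands were quantified by densitometry, normalized to core histone H3 signal and expressed relative to DMSO-treated parasites.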
# [9] = cited from earlier work; remark: listed apart in the source
# histone H3K4me3 [10] = settings: ref [13]; cited from earlier work
# histone H3K9me3 [11] = experiment: Parasite histone methylation analysis; assay type: cell-based, P. falciparum 3D7; settings: 5-fold IC50, 12 hours, relative to DMSO control
# How it was run: as §1
# HepG2 cells [12] = experiment: In vitro cytotoxicity assay; assay type: cell-based, human; settings: for HepG2/Pf3D7: ratio HepG2 IC50 / Pf3D7 IC50; for IC50: read-out: HepG2 IC50
# [13] = system: chloroquine-sensitive and chloroquine-resistant parasites; settings: ref [13]; cited from earlier work
# [14] = Plasmodium falciparum, 3D7, 72 h
# [15] = P. falciparum 3D7 strain, three-day SYBR Green I assay
# [16] = HepG2 cells, three days, CellTiterBlue
Compound,"IC50 [1, 14] [nM]",HepG2/Pf3D7 (HepG2 cells [12]),"IC50 [1, 15] [nM]",IC50 (HepG2 cells [12]; [16]) [nM],fold reduction in Pf3D7 activity [1],"IC50 (HepG2 cells [12]; Homo sapiens, HepG2, 72 h) [nM]",also measured
"COc1cc2nc(N3CCCN(C)CC3)nc(NC3CCN(Cc4ccccc4)CC3)c2cc1OC [Compound 1, (1-Benzyl-4-piperidyl)[6,7-dimethoxy-2-(4-methyl-1,4-diazepin-1-yl)-4-quinazolinyl]amine]",43.4,110.6,,,,,killing phenotype [2]: fast killing phenotype; rat microsome t1/2 [3]: 0.883 h; in vitro CLint ([3]; rat): 33 μl/min/mg protein; logD pH 3 ([4]; pH 3): 0.5; logD pH 7.4 ([4]; pH 7.4): 5; H3K9me3 levels of the parasite (histone H3K9me3 [5]): decrease; HepG2/3D7 (HepG2 cells [6]): 110.6; rat plasma t1/2 [7]: >4 h; H3K4me3 levels in treated parasites (histone H3K4me3 [8]): decreased; solubility pH 2 ([9]; pH 2): >100 μg/ml; solubility pH 6.5 ([9]; pH 6.5): >100 μg/ml; H3K4me3 levels of the parasite (histone H3K4me3 [10]): decrease; also recorded: reduced; H3K9me3 levels in treated parasites (histone H3K9me3 [11]): decreased; potency against chloroquine-sensitive versus chloroquine-resistant parasites [13]: equally potent
"CN1CCCN(c2nc(NC3CCN(Cc4ccccc4)CC3)c3ccccc3n2)CC1 [Compound 73, (1-Benzyl-4-piperidyl)[2-(4-methyl-1,4-diazepin-1-yl)-4-quinazolinyl]amine]",,69.6,101,7000,,,
CCN(CC)CCCC(C)Nc1ccnc2cc(Cl)ccc12 (stereo not drawn) [chloroquine],,,,,,,H3K4me3 levels in treated parasites (histone H3K4me3 [8]): slight decrease; H3K9me3 levels in treated parasites (histone H3K9me3 [11]): slight increase
"(1-Benzyl-4-piperidyl){6,7-dimethoxy-2-[4-(2-pyridyl)-1-piperazinyl]-4-quinazolinyl}amine [Compound 75]",,14.2,354,5000,,,
"COc1cc2nc(N3C=CC=CC=C3)nc(NC3CCN(Cc4ccccc4)CC3)c2cc1OC [Compound 4, (1-Benzyl-4-piperidyl)[2-(1-azepinyl)-6,7-dimethoxy-4-quinazolinyl]amine]",29.1,,,,,,Pf3D7 activity (in words) ([1]; P. falciparum 3D7 strain): comparable to 1
"COc1cc2nc(N3CCCCC3)nc(N(C)C3CCN(Cc4ccccc4)CC3)c2cc1OC [Compound 61, (1-Benzyl-4-piperidyl)-N-methyl(6,7-dimethoxy-2-piperidino-4-quinazolinyl)amine]",495,16.4,,,10-20 fold,8100,
"COc1cc2nc(N3CCN(c4ccccn4)CC3)nc(N(C)C3CCN(Cc4ccccc4)CC3)c2cc1OC [Compound 63, (1-Benzyl-4-piperidyl)-N-methyl{6,7-dimethoxy-2-[4-(2-pyridyl)-1-piperazinyl]-4-quinazolinyl}amine]",472,20.4,,,10-20 fold,9600,
"COc1cc2nc(N3C=CC=CC=C3)nc(N(C)C3CCN(Cc4ccccc4)CC3)c2cc1OC [Compound 62, (1-Benzyl-4-piperidyl)-N-methyl[2-(1-azepinyl)-6,7-dimethoxy-4-quinazolinyl]amine]",400,13.6,,,10-20 fold,5400,
"COc1cc2nc(N3CCCN(C)CC3)nc(OC3CCN(Cc4ccccc4)CC3)c2cc1OC [Compound 65, 4-(1-Benzyl-4-piperidyloxy)-6,7-dimethoxy-2-(4-methyl-1,4-diazepin-1-yl)quinazoline]",,5.4,1460,7900,,,
"COc1cc2nc(N3CCN(c4ccccn4)CC3)nc(OC3CCN(Cc4ccccc4)CC3)c2cc1OC [Compound 66, 4-(1-Benzyl-4-piperidyloxy)-6,7-dimethoxy-2-[4-(2-pyridyl)-1-piperazinyl]quinazoline]",2060,7.7,,,,15700,
"COc1cc2nc(N3CCN(C)CC3)nc(NC(C)C)c2cc1OC [Compound 51, (Isopropyl)[6,7-dimethoxy-2-(4-methyl-1-piperazinyl)-4-quinazolinyl]amine]",> 300,,,,7-17 fold,,
"COc1cc2nc(N3CCCN(C)CC3)nc(N(C)C3CCN(Cc4ccccc4)CC3)c2cc1OC [Compound 60, (1-Benzyl-4-piperidyl)-N-methyl[6,7-dimethoxy-2-(4-methyl-1,4-diazepin-1-yl)-4-quinazolinyl]amine]",,37.9,159,6000,10-20 fold,,
"c1ccc(CN2CCC(Nc3nc(N4CCCCC4)nc4ccccc34)CC2)cc1 [Compound 74, (1-Benzyl-4-piperidyl)(2-piperidino-4-quinazolinyl)amine]",385,,,,,,
